Test results: ChEMBL document CHEMBL4261620, “Design, synthesis, and biological evaluation of 4-chloro-2H-thiochromenes featuring nitrogen-containing side chains as potent antifungal agents” (Bioorg Med Chem Lett, 2018)
In brackets after ≈: the same amount, converted by molar mass.

Experiments:
Candida albicans [1] = assay: Antifungal activity against fluconazole-resistant Candida albicans 103 after 2 to 7 days by broth microdilution method; type: functional
Summary of the method: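 Broth microdilution per NCCLS. Compounds dissolved in DMSO, serially diluted in growth medium, then inoculum suspension added to give final concentrations of 128 to 0.25 µg/mL (twofold steps). Plates incubated at 32°C. MIC read by visual observation after 2-7 d. Fluconazole served as reference drug.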

Candida albicans [2] = assay: Antifungal activity against fluconazole-sensitive Candida albicans ATCC SC5314 after 2 to 7 days by broth microdilution method; type: functional
Summary of the method: (§1)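 Broth microdilution in 96-well plates per NCCLS. Compounds and fluconazole reference dissolved in DMSO, serially diluted in growth medium, then inoculum suspension added, final concentrations 128 to 0.25 µg/mL (twofold series). Incubated at 32°C. MIC read visually after 2-7 d.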

Candida albicans [3] = assay: Antifungal activity against Candida albicans cpcc 400616 after 2 to 7 days by broth microdilution method; type: functional; summary of the method: as §1
Aspergillus fumigatus = assay: Antifungal activity against Aspergillus fumigatus cgmcc 3.7795 after 2 to 7 days by broth microdilution method; type: functional; summary of the method: as §1
Candida tropicalis = assay: Antifungal activity against Candida tropicalis cgmcc 2.3739 after 2 to 7 days by broth microdilution method; type: functional; summary of the method: as §1
Cryptococcus neoformans = assay: Antifungal activity against Cryptococcus neoformans cgmcc 2.3161 after 2 to 7 days by broth microdilution method; type: functional; summary of the method: as §1
HT-29 = assay: Cytotoxicity against human HT-29 cells by MTT assay; type: cell-based
HepG2 = assay: Cytotoxicity against human HepG2 cells by MTT assay; type: cell-based
H9c2 = assay: Cytotoxicity against rat H9c2 cells by MTT assay; type: cell-based
A549 = assay: Cytotoxicity against human A549 cells by MTT assay; type: cell-based

Compound	MIC (Candida albicans [1])	MIC (Candida albicans [2])	MIC (Candida albicans [3])	MIC (Aspergillus fumigatus)	MIC (Candida tropicalis)	MIC (Cryptococcus neoformans)	IC50 (HT-29)	IC50 (HepG2)	IC50 (H9c2)	IC50 (A549)
CCN(CC)CC1=C(Cl)c2cc(C)ccc2SC1	64 µg/mL (≈ 227 µM)	32 µg/mL (≈ 114 µM)	32 µg/mL (≈ 114 µM)	> 128 µg/mL	64 µg/mL (≈ 227 µM)	8 µg/mL (≈ 28.4 µM)	–	–	–	–
O=CC1=C(Cl)c2cc(Cl)ccc2SC1	64 µg/mL (≈ 261 µM)	32 µg/mL (≈ 131 µM)	64 µg/mL (≈ 261 µM)	> 128 µg/mL	32 µg/mL (≈ 131 µM)	32 µg/mL (≈ 131 µM)	18.4 µg/mL (≈ 75.2 µM)	21.5 µg/mL (≈ 87.8 µM)	> 100 µg/mL	> 100 µg/mL
Fc1ccc2c(c1)C(Cl)=C(Cn1ccnc1)CS2	64 µg/mL (≈ 228 µM)	4 µg/mL (≈ 14.2 µM)	16 µg/mL (≈ 57 µM)	> 128 µg/mL	8 µg/mL (≈ 28.5 µM)	32 µg/mL (≈ 114 µM)	–	–	–	–
Cc1ccc2c(c1)C(=O)CCS2	64 µg/mL (≈ 359 µM)	8 µg/mL (≈ 44.9 µM)	16 µg/mL (≈ 89.8 µM)	> 128 µg/mL	4 µg/mL (≈ 22.4 µM)	32 µg/mL (≈ 180 µM)	–	–	–	–
Cc1ccc2c(c1)C(Cl)=C(C=O)CS2	64 µg/mL (≈ 285 µM)	16 µg/mL (≈ 71.2 µM)	32 µg/mL (≈ 142 µM)	> 128 µg/mL	64 µg/mL (≈ 285 µM)	64 µg/mL (≈ 285 µM)	–	–	–	–
CC(C)N(CC1=C(Cl)c2cc(Cl)ccc2SC1)C(C)C	64 µg/mL (≈ 194 µM)	4 µg/mL (≈ 12.1 µM)	4 µg/mL (≈ 12.1 µM)	> 128 µg/mL	64 µg/mL (≈ 194 µM)	64 µg/mL (≈ 194 µM)	–	–	–	–
ClC1=C(Cn2ccnc2)CSc2ccc(Br)cc21	> 128 µg/mL	16 µg/mL (≈ 46.8 µM)	64 µg/mL (≈ 187 µM)	> 128 µg/mL	> 128 µg/mL	8 µg/mL (≈ 23.4 µM)	–	–	–	–
ClC1=C(CN2CCCC2)CSc2ccc(Cl)cc21	> 128 µg/mL	1 µg/mL (≈ 3.33 µM)	32 µg/mL (≈ 107 µM)	> 128 µg/mL	4 µg/mL (≈ 13.3 µM)	4 µg/mL (≈ 13.3 µM)	–	–	–	–
ClC1=C(Cn2ccnc2)CSc2ccc(Cl)cc21	64 µg/mL (≈ 215 µM)	16 µg/mL (≈ 53.8 µM)	32 µg/mL (≈ 108 µM)	64 µg/mL (≈ 215 µM)	64 µg/mL (≈ 215 µM)	8 µg/mL (≈ 26.9 µM)	–	–	–	–
O=CC1=C(Cl)c2cc(F)ccc2SC1	64 µg/mL (≈ 280 µM)	64 µg/mL (≈ 280 µM)	64 µg/mL (≈ 280 µM)	> 128 µg/mL	16 µg/mL (≈ 70 µM)	32 µg/mL (≈ 140 µM)	–	–	–	–
ClC1=C(Cn2cncn2)CSc2ccc(Br)cc21	> 128 µg/mL	64 µg/mL (≈ 187 µM)	> 128 µg/mL	> 128 µg/mL	> 128 µg/mL	8 µg/mL (≈ 23.3 µM)	–	–	–	–
CCN(CC)CC1=C(Cl)c2cc(Br)ccc2SC1	64 µg/mL (≈ 185 µM)	8 µg/mL (≈ 23.1 µM)	16 µg/mL (≈ 46.1 µM)	> 128 µg/mL	64 µg/mL (≈ 185 µM)	4 µg/mL (≈ 11.5 µM)	–	–	–	–
CCN(CC)CC1=C(Cl)c2cc(Cl)ccc2SC1	8 µg/mL (≈ 26.5 µM)	0.5 µg/mL (≈ 1.65 µM)	4 µg/mL (≈ 13.2 µM)	> 128 µg/mL	2 µg/mL (≈ 6.62 µM)	1 µg/mL (≈ 3.31 µM)	> 100 µg/mL	> 100 µg/mL	> 100 µg/mL	> 100 µg/mL
CC(C)N(CC1=C(Cl)c2cc(F)ccc2SC1)C(C)C	64 µg/mL (≈ 204 µM)	4 µg/mL (≈ 12.7 µM)	4 µg/mL (≈ 12.7 µM)	> 128 µg/mL	2 µg/mL (≈ 6.37 µM)	4 µg/mL (≈ 12.7 µM)	–	–	–	–
Fc1ccc2c(c1)C(Cl)=C(Cn1cncn1)CS2	32 µg/mL (≈ 114 µM)	4 µg/mL (≈ 14.2 µM)	16 µg/mL (≈ 56.8 µM)	> 128 µg/mL	8 µg/mL (≈ 28.4 µM)	64 µg/mL (≈ 227 µM)	–	–	–	–
Cc1ccc2c(c1)C(Cl)=C(CN1CCCCC1)CS2	128 µg/mL (≈ 436 µM)	16 µg/mL (≈ 54.4 µM)	32 µg/mL (≈ 109 µM)	> 128 µg/mL	64 µg/mL (≈ 218 µM)	16 µg/mL (≈ 54.4 µM)	–	–	–	–
CC(C)NCC1=C(Cl)c2cc(Cl)ccc2SC1	32 µg/mL (≈ 111 µM)	16 µg/mL (≈ 55.5 µM)	32 µg/mL (≈ 111 µM)	64 µg/mL (≈ 222 µM)	32 µg/mL (≈ 111 µM)	0.5 µg/mL (≈ 1.73 µM)	–	–	–	–
CC(C)NCC1=C(Cl)c2cc(F)ccc2SC1	64 µg/mL (≈ 235 µM)	2 µg/mL (≈ 7.36 µM)	8 µg/mL (≈ 29.4 µM)	64 µg/mL (≈ 235 µM)	2 µg/mL (≈ 7.36 µM)	4 µg/mL (≈ 14.7 µM)	–	–	–	–

Compound	MIC (Candida albicans [1])	MIC (Candida albicans [2])	MIC (Candida albicans [3])	MIC (Aspergillus fumigatus)	MIC (Candida tropicalis)	MIC (Cryptococcus neoformans)	IC50 (HT-29)	IC50 (HepG2)	IC50 (H9c2)	IC50 (A549)
OC(Cn1cncn1)(Cn1cncn1)c1ccc(F)cc1F [FLUCONAZOLE]	32 µg/mL (≈ 104 µM)	1 µg/mL (≈ 3.27 µM)	4 µg/mL (≈ 13.1 µM)	> 128 µg/mL	2 µg/mL (≈ 6.53 µM)	1 µg/mL (≈ 3.27 µM)	> 100 µg/mL	> 100 µg/mL	> 100 µg/mL	> 100 µg/mL
CC(C)N(CC1=C(Cl)c2cc(Br)ccc2SC1)C(C)C	0.5 µg/mL (≈ 1.33 µM)	0.5 µg/mL (≈ 1.33 µM)	0.5 µg/mL (≈ 1.33 µM)	> 128 µg/mL	> 128 µg/mL	0.25 µg/mL (≈ 0.667 µM)	> 100 µg/mL	> 100 µg/mL	> 100 µg/mL	36 µg/mL (≈ 96.2 µM)
CN1CCN(CC2=C(Cl)c3cc(F)ccc3SC2)CC1	16 µg/mL (≈ 51.1 µM)	16 µg/mL (≈ 51.1 µM)	16 µg/mL (≈ 51.1 µM)	> 128 µg/mL	32 µg/mL (≈ 102 µM)	1 µg/mL (≈ 3.2 µM)	–	–	–	–
Fc1ccc2c(c1)C(Cl)=C(CN1CCCC1)CS2	64 µg/mL (≈ 226 µM)	8 µg/mL (≈ 28.2 µM)	8 µg/mL (≈ 28.2 µM)	> 128 µg/mL	16 µg/mL (≈ 56.4 µM)	4 µg/mL (≈ 14.1 µM)	–	–	–	–
Fc1ccc2c(c1)C(Cl)=C(CN1CCCCC1)CS2	16 µg/mL (≈ 53.7 µM)	8 µg/mL (≈ 26.9 µM)	2 µg/mL (≈ 6.72 µM)	> 128 µg/mL	16 µg/mL (≈ 53.7 µM)	2 µg/mL (≈ 6.72 µM)	–	–	–	–
CCN(CC)CC1=C(Cl)c2cc(F)ccc2SC1	64 µg/mL (≈ 224 µM)	8 µg/mL (≈ 28 µM)	8 µg/mL (≈ 28 µM)	> 128 µg/mL	2 µg/mL (≈ 7 µM)	2 µg/mL (≈ 7 µM)	–	–	–	–
CN1CCN(CC2=C(Cl)c3cc(Cl)ccc3SC2)CC1	64 µg/mL (≈ 194 µM)	16 µg/mL (≈ 48.6 µM)	32 µg/mL (≈ 97.2 µM)	> 128 µg/mL	64 µg/mL (≈ 194 µM)	4 µg/mL (≈ 12.1 µM)	–	–	–	–
COc1cccc2c1C(=O)c1c(O)c3c(c(O)c1C2=O)C[C@@](O)(C(=O)CO)C[C@@H]3O[C@H]1C[C@H](N)[C@H](O)[C@H](C)O1	–	–	–	–	–	–	1.44 µg/mL (≈ 2.65 µM)	2.9 µg/mL (≈ 5.34 µM)	0.29 µg/mL (≈ 0.534 µM)	1.77 µg/mL (≈ 3.26 µM)
CN1CCN(CC2=C(Cl)c3cc(Br)ccc3SC2)CC1	64 µg/mL (≈ 171 µM)	8 µg/mL (≈ 21.4 µM)	16 µg/mL (≈ 42.8 µM)	> 128 µg/mL	16 µg/mL (≈ 42.8 µM)	8 µg/mL (≈ 21.4 µM)	–	–	–	–
O=C1CCSc2ccc(Br)cc21	64 µg/mL (≈ 263 µM)	8 µg/mL (≈ 32.9 µM)	32 µg/mL (≈ 132 µM)	> 128 µg/mL	16 µg/mL (≈ 65.8 µM)	64 µg/mL (≈ 263 µM)	–	–	–	–
CC(C)NCC1=C(Cl)c2cc(Br)ccc2SC1	16 µg/mL (≈ 48.1 µM)	4 µg/mL (≈ 12 µM)	8 µg/mL (≈ 24 µM)	> 128 µg/mL	> 128 µg/mL	4 µg/mL (≈ 12 µM)	–	–	–	–
O=C1CCSc2ccc(Cl)cc21	16 µg/mL (≈ 80.5 µM)	4 µg/mL (≈ 20.1 µM)	16 µg/mL (≈ 80.5 µM)	> 128 µg/mL	8 µg/mL (≈ 40.3 µM)	32 µg/mL (≈ 161 µM)	–	–	–	–
O=C1CCSc2ccc(F)cc21	64 µg/mL (≈ 351 µM)	8 µg/mL (≈ 43.9 µM)	32 µg/mL (≈ 176 µM)	64 µg/mL (≈ 351 µM)	16 µg/mL (≈ 87.8 µM)	64 µg/mL (≈ 351 µM)	–	–	–	–
ClC1=C(CN2CCCC2)CSc2ccc(Br)cc21	64 µg/mL (≈ 186 µM)	8 µg/mL (≈ 23.2 µM)	16 µg/mL (≈ 46.4 µM)	> 128 µg/mL	128 µg/mL (≈ 371 µM)	8 µg/mL (≈ 23.2 µM)	–	–	–	–
ClC1=C(CN2CCCCC2)CSc2ccc(Br)cc21	64 µg/mL (≈ 178 µM)	8 µg/mL (≈ 22.3 µM)	32 µg/mL (≈ 89.2 µM)	> 128 µg/mL	128 µg/mL (≈ 357 µM)	4 µg/mL (≈ 11.2 µM)	–	–	–	–
ClC1=C(Cn2cncn2)CSc2ccc(Cl)cc21	32 µg/mL (≈ 107 µM)	8 µg/mL (≈ 26.8 µM)	16 µg/mL (≈ 53.7 µM)	> 128 µg/mL	32 µg/mL (≈ 107 µM)	4 µg/mL (≈ 13.4 µM)	–	–	–	–
O=CC1=C(Cl)c2cc(Br)ccc2SC1	64 µg/mL (≈ 221 µM)	16 µg/mL (≈ 55.3 µM)	32 µg/mL (≈ 111 µM)	> 128 µg/mL	64 µg/mL (≈ 221 µM)	32 µg/mL (≈ 111 µM)	28.8 µg/mL (≈ 99.4 µM)	26.6 µg/mL (≈ 91.9 µM)	> 100 µg/mL	> 100 µg/mL
Cc1ccc2c(c1)C(Cl)=C(CN1CCN(C)CC1)CS2	64 µg/mL (≈ 207 µM)	8 µg/mL (≈ 25.9 µM)	32 µg/mL (≈ 104 µM)	> 128 µg/mL	8 µg/mL (≈ 25.9 µM)	32 µg/mL (≈ 104 µM)	–	–	–	–
